Data as given in ChEMBL document CHEMBL3797061, “Characterizing the Covalent Targets of a Small Molecule Inhibitor of the Lysine Acetyltransferase P300” (ACS Med Chem Lett, 2016).
Blank lines part the entries; values can stand above or below the molecule they belong to. Calls of active or inactive are those of the source. The rule behind the calls is not given here.

What was measured:
Tubulin (Sus scrofa) = Tubulin (Sus scrofa) (UniProt P02554+P02550); test: Inhibition of porcine brain tubulin polymerization assessed as decrease in rate of microtubule formation incubated up to 1 hr by fluorescence analysis
Procedure, shortened: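 Porcine tubulin was preincubated with compound and polymerization was then followed by a fluorescence assay. Read-outs were the rate of microtubule formation and final polymer mass. CaCl2 served as the positive control for inhibition.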

HEK293 [1] = test: Binding affinity to HEK293 proteomes incubated for 16 hrs using TAMRA-azide dye by SDS-PAGE based fluorescence analysis; type: cell-based; settings: Homo sapiens
Procedure, shortened: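 HEK-293 cell lysate was incubated 16 h with alkyne probe (5–50 μM) and then conjugated to a fluorescent azide by Cu-catalysed [3+2] cycloaddition. Reactions were quenched in loading buffer without boiling. Proteins were resolved by SDS-PAGE and covalent labeling was imaged by in-gel fluorescence.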

[2] = biological target: Tubulin alpha-1B chain (Homo sapiens) (UniProt P68363); test: Binding affinity to TUBA1B in HEK293 proteomes assessed as spectral count ratio at 20 uM incubated for 16 hrs by TAMRA biotin-azide dye based LC-MS/MS analysis relative to control
Procedure, shortened: (§1)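 HEK-293 proteome labeled with alkyne probe, then enriched and identified by LC–MS/MS. Spectral counts compared with a no-probe control.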

[3] = biological target: Tubulin alpha-1A chain (Homo sapiens) (UniProt Q71U36); test: Binding affinity to TUBA1A in HEK293 proteomes assessed as spectral count ratio at 20 uM incubated for 16 hrs by TAMRA biotin-azide dye based LC-MS/MS analysis relative to control; procedure, shortened: as §1
[4] = biological target: Tubulin alpha-1C chain (Homo sapiens) (UniProt Q9BQE3); test: Binding affinity to TUBA1C in HEK293 proteomes assessed as spectral count ratio at 20 uM incubated for 16 hrs by TAMRA biotin-azide dye based LC-MS/MS analysis relative to control; procedure, shortened: as §1
[5] = biological target: Tubulin beta-5 chain (Homo sapiens) (UniProt P07437); test: Binding affinity to TUBB in HEK293 proteomes assessed as spectral count ratio at 20 uM incubated for 16 hrs by TAMRA biotin-azide dye based LC-MS/MS analysis relative to control; procedure, shortened: as §1
[6] = biological target: Tubulin alpha-8 chain (Homo sapiens) (UniProt Q9NY65); test: Binding affinity to TUBA8 in HEK293 proteomes assessed as spectral count ratio at 20 uM incubated for 16 hrs by TAMRA biotin-azide dye based LC-MS/MS analysis relative to control; procedure, shortened: as §1
[7] = biological target: Elongation factor 1-alpha 1 (Homo sapiens) (UniProt P68104); test: Binding affinity to EEF1A1 in HEK293 proteomes assessed as spectral count ratio at 20 uM incubated for 16 hrs by TAMRA biotin-azide dye based LC-MS/MS analysis relative to control; procedure, shortened: as §1
[8] = biological target: Tubulin beta-2A chain (Homo sapiens) (UniProt Q13885); test: Binding affinity to TUBB2A in HEK293 proteomes assessed as spectral count ratio at 20 uM incubated for 16 hrs by TAMRA biotin-azide dye based LC-MS/MS analysis relative to control; procedure, shortened: as §1
[9] = biological target: 60 kDa heat shock protein, mitochondrial (Homo sapiens) (UniProt P10809); test: Binding affinity to HSPD1 in HEK293 proteomes assessed as spectral count ratio at 20 uM incubated for 16 hrs by TAMRA biotin-azide dye based LC-MS/MS analysis relative to control; procedure, shortened: as §1
[10] = biological target: Tubulin beta-4A chain (Homo sapiens) (UniProt P04350); test: Binding affinity to TUBB4A in HEK293 proteomes assessed as spectral count ratio at 20 uM incubated for 16 hrs by TAMRA biotin-azide dye based LC-MS/MS analysis relative to control; procedure, shortened: as §1
[11] = biological target: D-3-phosphoglycerate dehydrogenase (Homo sapiens) (UniProt O43175); test: Binding affinity to PHGDH in HEK293 proteomes at 20 uM incubated for 16 hrs by TAMRA biotin-azide dye based LC-MS/MS analysis; type: cell-based; procedure, shortened: as §1
[12] = biological target: Alpha-enolase (Homo sapiens) (UniProt P06733); test: Binding affinity to ENO1 in HEK293 proteomes assessed as spectral count ratio at 20 uM incubated for 16 hrs by TAMRA biotin-azide dye based LC-MS/MS analysis relative to control; procedure, shortened: as §1
[13] = biological target: Heterogeneous nuclear ribonucleoprotein H (Homo sapiens) (UniProt P31943); test: Binding affinity to HNRNPH1 in HEK293 proteomes at 20 uM incubated for 16 hrs by TAMRA biotin-azide dye based LC-MS/MS analysis; type: cell-based; procedure, shortened: as §1
[14] = biological target: Eukaryotic initiation factor 4A-I (Homo sapiens) (UniProt P60842); test: Binding affinity to EIF4A1 in HEK293 proteomes assessed as spectral count ratio at 20 uM incubated for 16 hrs by TAMRA biotin-azide dye based LC-MS/MS analysis relative to control; procedure, shortened: as §1
[15] = biological target: Creatine kinase B-type (Homo sapiens) (UniProt P12277); test: Binding affinity to CKB in HEK293 proteomes assessed as spectral count ratio at 20 uM incubated for 16 hrs by TAMRA biotin-azide dye based LC-MS/MS analysis relative to control; procedure, shortened: as §1
[16] = biological target: Pyruvate kinase PKM (Homo sapiens) (UniProt P14618); test: Binding affinity to PKM in HEK293 proteomes assessed as spectral count ratio at 20 uM incubated for 16 hrs by TAMRA biotin-azide dye based LC-MS/MS analysis relative to control; procedure, shortened: as §1
[17] = biological target: Heat shock protein HSP 90-beta (Homo sapiens) (UniProt P08238); test: Binding affinity to HSP90AB1 in HEK293 proteomes assessed as spectral count ratio at 20 uM incubated for 16 hrs by TAMRA biotin-azide dye based LC-MS/MS analysis relative to control; procedure, shortened: as §1
[18] = biological target: Actin, cytoplasmic 1 (Homo sapiens) (UniProt P60709); test: Binding affinity to ACTB in HEK293 proteomes assessed as spectral count ratio at 20 uM incubated for 16 hrs by TAMRA biotin-azide dye based LC-MS/MS analysis relative to control; procedure, shortened: as §1
[19] = biological target: Heat shock 70 kDa protein 1A/1B (Homo sapiens) (UniProt P0DMV8+P0DMV9); test: Binding affinity to HSPA1A/HSPA1B in HEK293 proteomes assessed as spectral count ratio at 20 uM incubated for 16 hrs by TAMRA biotin-azide dye based LC-MS/MS analysis relative to control; type: protein assay; procedure, shortened: as §1
HEK293 [20] = test: Binding affinity to HEK293 proteomes at 1 uM incubated for 16 hrs using TAMRA-azide dye by SDS-PAGE based fluorescence analysis in presence of iodoacetamide; type: cell-based; settings: Homo sapiens
Procedure, shortened: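 Proteomes were preincubated with iodoacetamide before alkyne-probe treatment. Probe labeling then proceeded by click conjugation to a fluorescent azide, SDS-PAGE without boiling, and fluorescence imaging to test for cysteine-directed labeling.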

HEK293 [21] = test: Binding affinity to HEK293 proteomes assessed as compound-Cysteine adduct formation at 1 uM incubated for 24 hrs by LC-MS/MS analysis; type: cell-based; settings: Homo sapiens
[22] = biological target: Histone acetyltransferase p300 (Homo sapiens, UniProt Q09472); test: Inhibition of recombinant P300 catalytic domain (1284 to 1673 residues) (unknown origin) using FITC- histone H4 peptide (1 to 19 residues) as substrate by electrophoretic mobility shift assay

Tubulin alpha-8 chain (Homo sapiens), sequence (Q9NY65 whole entry): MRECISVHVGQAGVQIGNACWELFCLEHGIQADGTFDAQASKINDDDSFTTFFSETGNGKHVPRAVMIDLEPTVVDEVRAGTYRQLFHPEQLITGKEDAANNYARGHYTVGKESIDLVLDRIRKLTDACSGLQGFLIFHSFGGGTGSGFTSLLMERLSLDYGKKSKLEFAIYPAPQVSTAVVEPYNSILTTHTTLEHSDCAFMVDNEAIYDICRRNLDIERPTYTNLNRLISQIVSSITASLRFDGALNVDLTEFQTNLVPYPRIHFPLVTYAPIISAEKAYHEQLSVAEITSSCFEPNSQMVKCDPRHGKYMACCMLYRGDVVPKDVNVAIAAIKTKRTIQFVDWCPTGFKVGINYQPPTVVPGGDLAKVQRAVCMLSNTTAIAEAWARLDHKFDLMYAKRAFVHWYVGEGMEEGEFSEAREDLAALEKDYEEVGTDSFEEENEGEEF
Tubulin alpha-1B chain (Homo sapiens), sequence (P68363 whole entry, looked up): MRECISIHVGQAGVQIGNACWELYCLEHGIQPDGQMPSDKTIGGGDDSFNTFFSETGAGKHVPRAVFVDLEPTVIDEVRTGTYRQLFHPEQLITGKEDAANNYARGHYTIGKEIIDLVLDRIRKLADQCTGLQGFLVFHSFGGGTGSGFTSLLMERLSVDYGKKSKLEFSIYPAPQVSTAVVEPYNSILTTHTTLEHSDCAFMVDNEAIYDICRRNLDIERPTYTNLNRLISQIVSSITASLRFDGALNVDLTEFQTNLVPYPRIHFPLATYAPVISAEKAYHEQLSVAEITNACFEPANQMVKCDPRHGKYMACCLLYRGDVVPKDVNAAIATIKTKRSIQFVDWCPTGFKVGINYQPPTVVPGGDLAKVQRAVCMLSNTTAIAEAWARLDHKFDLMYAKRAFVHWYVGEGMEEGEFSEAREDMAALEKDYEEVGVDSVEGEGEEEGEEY
Tubulin (Sus scrofa), sequence (P02550 whole entry, looked up): as the sequence (P68363 whole entry, looked up) above, with L136S, S232G, I265A, S340T, Q358E counted along it
Tubulin (Sus scrofa), sequence (P02554 whole entry, looked up): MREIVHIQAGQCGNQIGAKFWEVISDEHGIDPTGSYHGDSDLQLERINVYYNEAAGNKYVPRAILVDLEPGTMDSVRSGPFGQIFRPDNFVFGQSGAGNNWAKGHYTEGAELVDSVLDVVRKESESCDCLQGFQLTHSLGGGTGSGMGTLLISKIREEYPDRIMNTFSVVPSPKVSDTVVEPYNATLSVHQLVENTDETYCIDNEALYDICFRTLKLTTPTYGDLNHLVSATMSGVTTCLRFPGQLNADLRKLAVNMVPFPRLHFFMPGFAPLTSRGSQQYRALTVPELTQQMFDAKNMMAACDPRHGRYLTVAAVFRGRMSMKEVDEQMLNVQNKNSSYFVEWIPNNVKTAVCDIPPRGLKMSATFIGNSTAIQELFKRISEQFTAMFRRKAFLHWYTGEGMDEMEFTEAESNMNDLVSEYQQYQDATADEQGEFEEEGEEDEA
D-3-phosphoglycerate dehydrogenase (Homo sapiens), sequence (O43175 whole entry): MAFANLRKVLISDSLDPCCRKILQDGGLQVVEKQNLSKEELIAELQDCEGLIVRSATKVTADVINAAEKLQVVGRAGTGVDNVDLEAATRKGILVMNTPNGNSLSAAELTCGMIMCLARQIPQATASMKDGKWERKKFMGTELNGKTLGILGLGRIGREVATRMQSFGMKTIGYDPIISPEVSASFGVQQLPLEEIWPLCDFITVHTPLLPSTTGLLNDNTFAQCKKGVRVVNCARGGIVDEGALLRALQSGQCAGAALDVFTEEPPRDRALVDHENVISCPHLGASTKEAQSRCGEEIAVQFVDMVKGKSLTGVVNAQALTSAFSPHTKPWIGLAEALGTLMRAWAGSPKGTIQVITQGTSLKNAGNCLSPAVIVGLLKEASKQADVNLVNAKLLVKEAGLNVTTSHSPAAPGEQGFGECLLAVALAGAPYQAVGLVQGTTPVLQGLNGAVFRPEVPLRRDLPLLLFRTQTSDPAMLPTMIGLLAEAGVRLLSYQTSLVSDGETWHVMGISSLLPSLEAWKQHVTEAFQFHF
Tubulin beta-5 chain (Homo sapiens), sequence (P07437 whole entry): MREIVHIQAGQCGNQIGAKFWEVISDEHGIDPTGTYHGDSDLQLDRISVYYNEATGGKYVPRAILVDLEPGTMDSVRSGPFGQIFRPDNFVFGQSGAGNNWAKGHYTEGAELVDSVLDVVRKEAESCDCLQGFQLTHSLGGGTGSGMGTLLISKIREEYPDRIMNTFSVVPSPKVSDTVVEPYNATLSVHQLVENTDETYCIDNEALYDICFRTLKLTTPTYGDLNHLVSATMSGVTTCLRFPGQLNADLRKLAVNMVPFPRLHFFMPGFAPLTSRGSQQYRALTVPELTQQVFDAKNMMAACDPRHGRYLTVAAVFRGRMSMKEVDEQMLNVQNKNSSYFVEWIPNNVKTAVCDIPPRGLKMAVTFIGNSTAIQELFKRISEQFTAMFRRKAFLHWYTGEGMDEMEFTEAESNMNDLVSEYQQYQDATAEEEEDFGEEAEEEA
Tubulin alpha-1C chain (Homo sapiens), sequence (Q9BQE3 whole entry, looked up): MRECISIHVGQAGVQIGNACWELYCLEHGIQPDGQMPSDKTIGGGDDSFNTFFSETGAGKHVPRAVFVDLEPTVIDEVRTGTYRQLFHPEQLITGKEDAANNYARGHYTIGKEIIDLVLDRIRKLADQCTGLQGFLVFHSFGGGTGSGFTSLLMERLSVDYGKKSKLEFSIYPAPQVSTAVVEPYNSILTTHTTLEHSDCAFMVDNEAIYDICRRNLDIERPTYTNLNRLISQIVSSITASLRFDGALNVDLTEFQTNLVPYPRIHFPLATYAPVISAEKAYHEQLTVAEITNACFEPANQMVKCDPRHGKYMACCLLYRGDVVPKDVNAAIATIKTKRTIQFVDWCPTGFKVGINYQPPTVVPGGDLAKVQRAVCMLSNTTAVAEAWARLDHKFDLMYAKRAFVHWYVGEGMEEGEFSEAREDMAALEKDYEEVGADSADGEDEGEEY
Heterogeneous nuclear ribonucleoprotein H (Homo sapiens), sequence (P31943 whole entry): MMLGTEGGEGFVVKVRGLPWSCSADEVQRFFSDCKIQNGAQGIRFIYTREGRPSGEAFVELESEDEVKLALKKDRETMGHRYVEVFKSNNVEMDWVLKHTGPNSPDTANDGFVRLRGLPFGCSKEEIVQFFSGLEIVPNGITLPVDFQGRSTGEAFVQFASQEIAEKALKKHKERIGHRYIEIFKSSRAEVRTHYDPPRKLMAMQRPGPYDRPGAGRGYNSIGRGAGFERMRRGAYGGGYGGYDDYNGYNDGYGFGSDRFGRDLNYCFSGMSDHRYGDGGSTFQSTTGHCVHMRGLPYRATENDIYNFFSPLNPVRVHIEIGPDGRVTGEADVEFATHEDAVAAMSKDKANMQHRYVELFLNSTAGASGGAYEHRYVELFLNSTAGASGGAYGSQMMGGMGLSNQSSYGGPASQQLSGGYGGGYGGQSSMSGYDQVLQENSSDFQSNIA
Tubulin beta-2A chain (Homo sapiens), sequence (Q13885 whole entry): as the sequence (P02554 whole entry, looked up) above, with V170M, C201S, A296S, V316I, G440E, E441G counted along it
Creatine kinase B-type (Homo sapiens), sequence (P12277 whole entry): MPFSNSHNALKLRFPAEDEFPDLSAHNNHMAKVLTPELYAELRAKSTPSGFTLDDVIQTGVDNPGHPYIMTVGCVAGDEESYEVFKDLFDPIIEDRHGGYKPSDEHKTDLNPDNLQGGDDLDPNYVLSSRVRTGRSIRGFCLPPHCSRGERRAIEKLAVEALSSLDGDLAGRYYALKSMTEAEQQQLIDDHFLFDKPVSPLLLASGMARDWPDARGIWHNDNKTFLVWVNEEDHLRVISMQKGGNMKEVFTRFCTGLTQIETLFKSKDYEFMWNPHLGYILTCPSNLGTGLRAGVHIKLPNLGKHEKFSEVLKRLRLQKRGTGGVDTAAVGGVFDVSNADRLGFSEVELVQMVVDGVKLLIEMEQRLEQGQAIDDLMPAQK
Tubulin beta-4A chain (Homo sapiens), sequence (P04350 whole entry): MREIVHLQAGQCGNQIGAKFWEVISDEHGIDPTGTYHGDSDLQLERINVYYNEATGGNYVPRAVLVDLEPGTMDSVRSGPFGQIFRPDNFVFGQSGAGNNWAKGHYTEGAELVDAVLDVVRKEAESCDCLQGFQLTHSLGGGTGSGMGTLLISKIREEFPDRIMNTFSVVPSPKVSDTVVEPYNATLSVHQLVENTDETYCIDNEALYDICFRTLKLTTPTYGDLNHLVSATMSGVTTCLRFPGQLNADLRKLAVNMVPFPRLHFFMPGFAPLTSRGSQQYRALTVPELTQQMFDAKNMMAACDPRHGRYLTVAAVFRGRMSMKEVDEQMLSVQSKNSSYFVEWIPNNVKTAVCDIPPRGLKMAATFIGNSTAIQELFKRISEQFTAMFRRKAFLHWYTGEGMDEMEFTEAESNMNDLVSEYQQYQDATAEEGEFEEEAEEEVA

inhibition (Tubulin (Sus scrofa)): Dose-dependent effect
SMILES: CC1=NN(c2ccc(C(=O)O)cc2)C(=O)/C1=C\c1ccc(-c2cc(C)c(C)cc2[N+](=O)[O-])o1

Activity (HEK293 [1]): Dose-dependent effect | fold change (FC) [2]: 25 | fold change (FC) [3]: 25 | fold change (FC) [4]: 25 | fold change (FC) [5]: 36 | fold change (FC) [6]: 64 | fold change (FC) [7]: 12 | fold change (FC) [8]: 25 | fold change (FC) [9]: 24 | fold change (FC) [10]: 19 | Activity [11]: Active | fold change (FC) [12]: 7 | Activity [13]: Active | fold change (FC) [14]: 17 | fold change (FC) [15]: 9 | fold change (FC) [16]: 16 | fold change (FC) [17]: 16 | fold change (FC) [18]: 4 | fold change (FC) [19]: 8 | Activity (HEK293 [20]): inactive | Activity (HEK293 [21]): Active | IC50 [22]: 14.1 µM
SMILES: C#CCNC(=O)c1ccc(N2N=C(C)/C(=C/c3ccc(-c4cc(C)c(C)cc4[N+](=O)[O-])o3)C2=O)cc1
